Results reported in ChEMBL document CHEMBL4118192, “BET bromodomain ligands: Probing the WPF shelf to improve BRD4 bromodomain affinity and metabolic stability” (Bioorg Med Chem, 2018).

How the values were obtained:
Assay type in all cases: functional
[1] = tested on: MCF7; assay: Growth inhibition of human MCF7 cells after 48 hrs by SRB assay; conditions: MCF7, 48 h
How it was run: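 In-house assay. Cells were seeded into 96-well plates at a density for exponential growth and treated with a concentration range for 48 h. They were then fixed in 10% (w/v) TCA and stained with sulforhodamine B. The 50% growth-inhibitory concentration relative to control cells was calculated as the mean of three repeats ± standard deviation.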

[2] = tested on: HL-60(TB); assay: Growth inhibition of human HL-60(TB) cells at 10 uM after 48 hrs by sulforhodamine B assay relative to control; conditions: HL-60, 48 h, read-out: GI
How it was run: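 NCI-60 human cancer cell line screen, single dose of 10 μM for 48 h. Growth inhibition measured by sulforhodamine B assay of cellular protein content.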

[3] = tested on: MOLT-4; assay: Growth inhibition of human MOLT4 cells at 10 uM after 48 hrs by sulforhodamine B assay relative to control; conditions: MOLT-4, 48 h, read-out: GI
How it was run: (§1)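 NCI-60 human cancer cell line screen, single-dose pass: cells exposed to 10 μM for 48 h. Cellular protein content read out by sulforhodamine B staining, and growth inhibition expressed relative to untreated control.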

[4] = tested on: NCI-H226; assay: Growth inhibition of human NCI-H226 cells at 10 uM after 48 hrs by sulforhodamine B assay relative to control; conditions: NCI-H226, 48 h, read-out: GI; how it was run: as §1
[5] = tested on: NCI-H522; assay: Growth inhibition of human NCI-H522 cells at 10 uM after 48 hrs by sulforhodamine B assay relative to control; conditions: NCI-H522, 48 h, read-out: GI; how it was run: as §1
[6] = tested on: HCT-116; assay: Growth inhibition of human HCT116 cells at 10 uM after 48 hrs by sulforhodamine B assay relative to control; conditions: HCT-116, 48 h, read-out: GI
How it was run: (§2)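 NCI-60 single-dose screen at 10 μM for 48 h. Percent growth inhibition was measured by sulforhodamine B staining of cellular protein.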

[7] = tested on: HT-29; assay: Growth inhibition of human HT-29 cells at 10 uM after 48 hrs by sulforhodamine B assay relative to control; conditions: HT-29, 48 h, read-out: GI; how it was run: as §2
[8] = tested on: KM12; assay: Growth inhibition of human KM12 cells at 10 uM after 48 hrs by sulforhodamine B assay relative to control; conditions: KM12, 48 h, read-out: GI; how it was run: as §2
[9] = tested on: SF-295; assay: Growth inhibition of human SF295 cells at 10 uM after 48 hrs by sulforhodamine B assay relative to control; conditions: SF-295, 48 h, read-out: GI; how it was run: as §1
[10] = tested on: SNB-19; assay: Growth inhibition of human SNB19 cells at 10 uM after 48 hrs by sulforhodamine B assay relative to control; conditions: SNB-19, 48 h, read-out: GI; how it was run: as §1
[11] = tested on: M14; assay: Growth inhibition of human M14 cells at 10 uM after 48 hrs by sulforhodamine B assay relative to control; conditions: M14, 48 h, read-out: GI; how it was run: as §2
[12] = tested on: MDA-MB-435; assay: Growth inhibition of human MDA-MB-435 cells at 10 uM after 48 hrs by sulforhodamine B assay relative to control; conditions: MDA-MB-435, 48 h, read-out: GI; how it was run: as §1
[13] = tested on: SK-MEL-2; assay: Growth inhibition of human SK-MEL-2 cells at 10 uM after 48 hrs by sulforhodamine B assay relative to control; conditions: SK-MEL-2, 48 h, read-out: GI; how it was run: as §1
[14] = tested on: OVCAR-3; assay: Growth inhibition of human OVCAR3 cells at 10 uM after 48 hrs by sulforhodamine B assay relative to control; conditions: OVCAR-3, 48 h, read-out: GI; how it was run: as §1
[15] = tested on: OVCAR-4; assay: Growth inhibition of human OVCAR4 cells at 10 uM after 48 hrs by sulforhodamine B assay relative to control; conditions: OVCAR-4, 48 h, read-out: GI; how it was run: as §1
[16] = tested on: OVCAR-5; assay: Growth inhibition of human OVCAR5 cells at 10 uM after 48 hrs by sulforhodamine B assay relative to control; conditions: OVCAR-5, 48 h, read-out: GI; how it was run: as §1
[17] = tested on: SK-OV-3; assay: Growth inhibition of human SKOV3 cells at 10 uM after 48 hrs by sulforhodamine B assay relative to control; conditions: SK-OV-3, 48 h, read-out: GI; how it was run: as §1
[18] = tested on: ACHN; assay: Growth inhibition of human ACHN cells at 10 uM after 48 hrs by sulforhodamine B assay relative to control; conditions: read-out: GI; how it was run: as §2
[19] = tested on: SN12C; assay: Growth inhibition of human SN12C cells at 10 uM after 48 hrs by sulforhodamine B assay relative to control; conditions: read-out: GI; how it was run: as §1
[20] = tested on: DU-145; assay: Growth inhibition of human DU145 cells at 10 uM after 48 hrs by sulforhodamine B assay relative to control; conditions: DU-145, 48 h, read-out: GI; how it was run: as §2
[21] = tested on: Hs-578T; assay: Growth inhibition of human Hs 578T cells at 10 uM after 48 hrs by sulforhodamine B assay relative to control; conditions: read-out: GI; how it was run: as §2
[22] = tested on: NCI-H460; assay: Growth inhibition of human NCI-H460 cells after 48 hrs by sulforhodamine B assay; conditions: NCI-H460, 48 h
How it was run: (§3)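 NCI-60 panel follow-up: five concentrations from 10 nM to 100 μM, 48 h exposure. Growth read by sulforhodamine B protein staining. GI50 derived from the concentration-response, with the concentration for total growth inhibition (TGI) also recorded when below 100 μM.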

[23] = tested on: NCI-H522; assay: Growth inhibition of human NCI-H522 cells after 48 hrs by sulforhodamine B assay; conditions: NCI-H522, 48 h; how it was run: as §3
[24] = tested on: KM12; assay: Growth inhibition of human KM12 cells after 48 hrs by sulforhodamine B assay; conditions: KM12, 48 h
How it was run: (§4)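 NCI-60 panel screen. Cells were exposed for 48 h at five concentrations between 10 nM and 100 μM. Cellular protein was read by sulforhodamine B staining, and GI50 and total growth inhibition (TGI) concentrations were derived.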

[25] = tested on: SNB-75; assay: Growth inhibition of human SNB75 cells after 48 hrs by sulforhodamine B assay; conditions: SNB-75, 48 h; how it was run: as §3
[26] = tested on: U-251; assay: Growth inhibition of human U251 cells after 48 hrs by sulforhodamine B assay; conditions: U-251, 48 h
How it was run: (§5)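 NCI-60 panel cells treated at five concentrations from 10 nM to 100 μM for 48 h. Read-out by sulforhodamine B protein stain. GI50 and total growth inhibition (TGI, if below 100 μM) taken from the concentration-response data.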

[27] = tested on: SK-MEL-5; assay: Growth inhibition of human SK-MEL-5 cells after 48 hrs by sulforhodamine B assay; conditions: SK-MEL-5, 48 h; how it was run: as §3
[28] = tested on: OVCAR-4; assay: Growth inhibition of human OVCAR4 cells after 48 hrs by sulforhodamine B assay; conditions: OVCAR-4, 48 h; how it was run: as §3
[29] = tested on: OVCAR-5; assay: Growth inhibition of human OVCAR5 cells after 48 hrs by sulforhodamine B assay; conditions: OVCAR-5, 48 h; how it was run: as §3
[30] = tested on: OVCAR-8; assay: Growth inhibition of human OVCAR8 cells after 48 hrs by sulforhodamine B assay; conditions: OVCAR-8, 48 h; how it was run: as §3
[31] = tested on: ACHN; assay: Growth inhibition of human ACHN cells after 48 hrs by sulforhodamine B assay; how it was run: as §4
[32] = tested on: CAKI-1; assay: Growth inhibition of human CAKI-1 cells after 48 hrs by sulforhodamine B assay; conditions: CAKI-1, 48 h; how it was run: as §4
[33] = tested on: BT-549; assay: Growth inhibition of human BT549 cells after 48 hrs by sulforhodamine B assay; conditions: BT-549, 48 h; how it was run: as §4
[34] = tested on: T47D; assay: Growth inhibition of human T47D cells after 48 hrs by sulforhodamine B assay; how it was run: as §5

Row | SMILES | GI50 [1] [µM] | inhibition of growth at 10 µM [2] [%] | inhibition of growth at 10 µM [3] [%] | inhibition of growth at 10 µM [4] [%] | inhibition of growth at 10 µM [5] [%] | inhibition of growth at 10 µM [6] [%] | inhibition of growth at 10 µM [7] [%] | inhibition of growth at 10 µM [8] [%] | inhibition of growth at 10 µM [9] [%] | inhibition of growth at 10 µM [10] [%] | inhibition of growth at 10 µM [11] [%] | inhibition of growth at 10 µM [12] [%] | inhibition of growth at 10 µM [13] [%] | inhibition of growth at 10 µM [14] [%] | inhibition of growth at 10 µM [15] [%] | inhibition of growth at 10 µM [16] [%] | inhibition of growth at 10 µM [17] [%] | inhibition of growth at 10 µM [18] [%] | inhibition of growth at 10 µM [19] [%] | inhibition of growth at 10 µM [20] [%] | further results
1 | Cc1noc(C)c1-c1cc(O)cc(C(O)c2ccccc2)c1 (centres undefined) | 1.25 to 1.7 | 90 | 41.3 | 34.5 | 77.9 | 42 | 65.4 | 46.9 | 57.5 | 47.3 | 44 | 56.1 | 39.6 | 53.3 | 67.5 | 26.7 | 56.3 | 39.4 | 25.5 | 12.5 | inhibition of growth at 10 µM [21]: 66.3%; GI50 [22]: 25.1 µM; GI50 [23]: 27 µM; GI50 [24]: 8.2 µM; GI50 [25]: 0.423 µM; GI50 [26]: 15 µM; GI50 [27]: 5.95 µM; TGI [27]: 29.5 µM; GI50 [28]: 6.35 µM; GI50 [29]: 31.8 µM; GI50 [30]: 8.33 µM; GI50 [31]: 4.76 µM; GI50 [32]: 4.58 µM; GI50 [33]: 28.2 µM; GI50 [34]: 7.7 µM
2 | COc1ccccc1S(=O)(=O)Nc1ccc2c(c1)CN(C)C(=O)N2 | 1.5 | 78.1 | 61.6 | 37 | 73.9 | 50.3 | 77.2 | 55 | 94.7 | 45.9 | 52.2 | 65.8 | 52.4 | 67.8 | 56.9 | 25.5 | 50.9 | 65.3 | 46.8 | 22.2 | inhibition of growth at 10 µM [21]: 66.3%; GI50 [22]: 9.3 µM; GI50 [23]: 8.7 µM; GI50 [24]: 10.7 µM; GI50 [25]: 0.4 µM; GI50 [26]: 15.1 µM; GI50 [27]: 6.3 µM; GI50 [28]: 6.3 µM; GI50 [29]: 10.5 µM; GI50 [30]: 9.1 µM; GI50 [31]: 7.8 µM; GI50 [32]: 3.6 µM; GI50 [33]: 14.8 µM; GI50 [34]: 3.7 µM
